Measurements taken from ChEMBL document CHEMBL4038273, “MAO enzymes inhibitory activity of new benzimidazole derivatives including hydrazone and propargyl side chains” (Eur J Med Chem, 2017).

Columns and labels:
[1] = molecular target: T1, Amine oxidase [flavin-containing] B (Homo sapiens, UniProt P27338); assay: Inhibition of recombinant human MAO-B expressed in baculovirus infected BTI insect cells using tyramine as substrate pretreated for 30 mins followed by substrate addition incubated for 30 mins measured at 5 mins interval by horse-radish peroxidase/amplex red-based fluorometric method; assay type: cell-based
T1 sequence (P27338 whole entry): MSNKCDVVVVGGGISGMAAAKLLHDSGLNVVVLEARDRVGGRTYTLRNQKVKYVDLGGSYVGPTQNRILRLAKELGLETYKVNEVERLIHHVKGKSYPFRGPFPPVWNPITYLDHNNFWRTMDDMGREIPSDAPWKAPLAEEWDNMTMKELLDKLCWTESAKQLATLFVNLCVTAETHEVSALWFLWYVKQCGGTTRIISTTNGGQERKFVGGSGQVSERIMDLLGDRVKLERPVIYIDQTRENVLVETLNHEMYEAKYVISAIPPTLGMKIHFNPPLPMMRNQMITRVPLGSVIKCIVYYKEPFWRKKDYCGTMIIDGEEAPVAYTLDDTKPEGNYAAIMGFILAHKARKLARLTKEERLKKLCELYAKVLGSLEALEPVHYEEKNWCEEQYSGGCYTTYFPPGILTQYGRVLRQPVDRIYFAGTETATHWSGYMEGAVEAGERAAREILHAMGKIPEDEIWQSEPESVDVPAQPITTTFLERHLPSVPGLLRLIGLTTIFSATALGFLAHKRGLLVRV

Homo sapiens = species on record: Homo sapiens; assay: Selectivity index, ratio of IC50 for recombinant human MAO-A expressed in baculovirus infected BTI insect cells to IC50 for recombinant human MAO-B expressed in baculovirus infected BTI insect cells
Summary of the method: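 Selectivity index calculated as IC50(MAO-A)/IC50(MAO-B), with both IC50 values from the fluorometric tyramine/HRP/Amplex Red inhibition assay.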

Salmonella typhimurium [2] = assay: Genotoxicity in Salmonella typhimurium TA98 assessed as increase in number of revertants at 0.156 mg/ml in presence of aroclor-1254-induced Sprague-Dawley rat liver microsomal S9 fraction by Ames-MPF assay relative to baseline; assay type: toxicity; conditions: salmonella enterica subsp. enterica serovar typhimurium, microsomes
Summary of the method: (§1)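 AmesMPF 98/100 fluctuation format with S. typhimurium TA98 (frameshift) and TA100 (base-pair substitution), run with and without S9. Compounds were made up in DMSO at 0.156–5 mg/mL, six levels; solvent control was 4% DMSO. With S9, positive controls were 2-aminoanthracene at 1 µg/mL (TA98) and 2.5 µg/mL (TA100). Wells turned yellow by pH drop were scored positive. Fold over baseline is mean positive wells divided by (zero-dose mean + 1 SD). Student's t-test, p<0.05.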

Salmonella typhimurium [3] = assay: Genotoxicity in Salmonella typhimurium TA98 assessed as increase in number of revertants at 0.3125 mg/ml in presence of aroclor-1254-induced Sprague-Dawley rat liver microsomal S9 fraction by Ames-MPF assay relative to baseline; assay type: toxicity; conditions: salmonella enterica subsp. enterica serovar typhimurium, microsomes; summary of the method: as §1
Salmonella typhimurium [4] = assay: Genotoxicity in Salmonella typhimurium TA98 assessed as increase in number of revertants at 0.625 mg/ml in presence of aroclor-1254-induced Sprague-Dawley rat liver microsomal S9 fraction by Ames-MPF assay relative to baseline; assay type: toxicity; conditions: salmonella enterica subsp. enterica serovar typhimurium, microsomes; summary of the method: as §1
Salmonella typhimurium [5] = assay: Genotoxicity in Salmonella typhimurium TA98 assessed as increase in number of revertants at 1.25 mg/ml in presence of aroclor-1254-induced Sprague-Dawley rat liver microsomal S9 fraction by Ames-MPF assay relative to baseline; assay type: toxicity; conditions: salmonella enterica subsp. enterica serovar typhimurium, microsomes; summary of the method: as §1
Salmonella typhimurium [6] = assay: Genotoxicity in Salmonella typhimurium TA98 assessed as increase in number of revertants at 2.5 mg/ml in presence of aroclor-1254-induced Sprague-Dawley rat liver microsomal S9 fraction by Ames-MPF assay relative to baseline; assay type: toxicity; conditions: salmonella enterica subsp. enterica serovar typhimurium, microsomes; summary of the method: as §1
Salmonella typhimurium [7] = assay: Genotoxicity in Salmonella typhimurium TA98 assessed as increase in number of revertants at 5 mg/ml in presence of aroclor-1254-induced Sprague-Dawley rat liver microsomal S9 fraction by Ames-MPF assay relative to baseline; assay type: toxicity; conditions: salmonella enterica subsp. enterica serovar typhimurium, microsomes; summary of the method: as §1
Salmonella typhimurium [8] = assay: Genotoxicity in Salmonella typhimurium TA98 assessed as increase in number of revertants at 0.156 mg/ml in absence of aroclor-1254-induced Sprague-Dawley rat liver microsomal S9 fraction by Ames-MPF assay relative to baseline; assay type: toxicity; conditions: salmonella enterica subsp. enterica serovar typhimurium, microsomes; summary of the method: as §1
Salmonella typhimurium [9] = assay: Genotoxicity in Salmonella typhimurium TA98 assessed as increase in number of revertants at 0.625 mg/ml in absence of aroclor-1254-induced Sprague-Dawley rat liver microsomal S9 fraction by Ames-MPF assay relative to baseline; assay type: toxicity; conditions: salmonella enterica subsp. enterica serovar typhimurium, microsomes; summary of the method: as §1
Salmonella typhimurium [10] = assay: Genotoxicity in Salmonella typhimurium TA98 assessed as increase in number of revertants at 1.25 mg/ml in absence of aroclor-1254-induced Sprague-Dawley rat liver microsomal S9 fraction by Ames-MPF assay relative to baseline; assay type: toxicity; conditions: salmonella enterica subsp. enterica serovar typhimurium, microsomes; summary of the method: as §1
Salmonella typhimurium [11] = assay: Genotoxicity in Salmonella typhimurium TA98 assessed as increase in number of revertants at 2.5 mg/ml in absence of aroclor-1254-induced Sprague-Dawley rat liver microsomal S9 fraction by Ames-MPF assay relative to baseline; assay type: toxicity; conditions: salmonella enterica subsp. enterica serovar typhimurium, microsomes; summary of the method: as §1
Salmonella typhimurium [12] = assay: Genotoxicity in Salmonella typhimurium TA98 assessed as increase in number of revertants at 5 mg/ml in absence of aroclor-1254-induced Sprague-Dawley rat liver microsomal S9 fraction by Ames-MPF assay relative to baseline; assay type: toxicity; conditions: salmonella enterica subsp. enterica serovar typhimurium, microsomes; summary of the method: as §1
Salmonella typhimurium [13] = assay: Genotoxicity in Salmonella typhimurium TA100 assessed as increase in number of revertants at 0.156 mg/ml in presence of aroclor-1254-induced Sprague-Dawley rat liver microsomal S9 fraction by Ames-MPF assay relative to baseline; assay type: toxicity; conditions: salmonella enterica subsp. enterica serovar typhimurium, microsomes; summary of the method: as §1
Salmonella typhimurium [14] = assay: Genotoxicity in Salmonella typhimurium TA100 assessed as increase in number of revertants at 0.3125 mg/ml in presence of aroclor-1254-induced Sprague-Dawley rat liver microsomal S9 fraction by Ames-MPF assay relative to baseline; assay type: toxicity; conditions: salmonella enterica subsp. enterica serovar typhimurium, microsomes; summary of the method: as §1
Salmonella typhimurium [15] = assay: Genotoxicity in Salmonella typhimurium TA100 assessed as increase in number of revertants at 2.5 mg/ml in presence of aroclor-1254-induced Sprague-Dawley rat liver microsomal S9 fraction by Ames-MPF assay relative to baseline; assay type: toxicity; conditions: salmonella enterica subsp. enterica serovar typhimurium, microsomes; summary of the method: as §1
Salmonella typhimurium [16] = assay: Genotoxicity in Salmonella typhimurium TA100 assessed as increase in number of revertants at 5 mg/ml in presence of aroclor-1254-induced Sprague-Dawley rat liver microsomal S9 fraction by Ames-MPF assay relative to baseline; assay type: toxicity; conditions: salmonella enterica subsp. enterica serovar typhimurium, microsomes; summary of the method: as §1
Salmonella typhimurium [17] = assay: Genotoxicity in Salmonella typhimurium TA100 assessed as increase in number of revertants at 0.3125 mg/ml in absence of aroclor-1254-induced Sprague-Dawley rat liver microsomal S9 fraction by Ames-MPF assay relative to baseline; assay type: toxicity; conditions: salmonella enterica subsp. enterica serovar typhimurium, microsomes; summary of the method: as §1
Salmonella typhimurium [18] = assay: Genotoxicity in Salmonella typhimurium TA100 assessed as increase in number of revertants at 1.25 mg/ml in absence of aroclor-1254-induced Sprague-Dawley rat liver microsomal S9 fraction by Ames-MPF assay relative to baseline; assay type: toxicity; conditions: salmonella enterica subsp. enterica serovar typhimurium, microsomes; summary of the method: as §1
Salmonella typhimurium [19] = assay: Genotoxicity in Salmonella typhimurium TA100 assessed as increase in number of revertants at 2.5 mg/ml in absence of aroclor-1254-induced Sprague-Dawley rat liver microsomal S9 fraction by Ames-MPF assay relative to baseline; assay type: toxicity; conditions: salmonella enterica subsp. enterica serovar typhimurium, microsomes; summary of the method: as §1
Salmonella typhimurium [20] = assay: Genotoxicity in Salmonella typhimurium TA100 assessed as increase in number of revertants at 5 mg/ml in absence of aroclor-1254-induced Sprague-Dawley rat liver microsomal S9 fraction by Ames-MPF assay relative to baseline; assay type: toxicity; conditions: salmonella enterica subsp. enterica serovar typhimurium, microsomes; summary of the method: as §1

C#CCn1c(-c2ccc(C(=O)N/N=C/c3ccc(F)cc3)cc2)nc2ccccc21
IC50 [1]: 136 nM
Ratio IC50 (Homo sapiens): 6.26
fold change (FC) (Salmonella typhimurium [2]): 1.3
fold change (FC) (Salmonella typhimurium [3]): 2.13
fold change (FC) (Salmonella typhimurium [4]): 2.01
fold change (FC) (Salmonella typhimurium [5]): 2.13
fold change (FC) (Salmonella typhimurium [6]): 2.95
fold change (FC) (Salmonella typhimurium [7]): 3.07
fold change (FC) (Salmonella typhimurium [8]): 0.68
fold change (FC) (Salmonella typhimurium [9]): 0.23
fold change (FC) (Salmonella typhimurium [10]): 0.28
fold change (FC) (Salmonella typhimurium [11]): 0.28
fold change (FC) (Salmonella typhimurium [12]): 0.34
fold change (FC) (Salmonella typhimurium [13]): 0.79
fold change (FC) (Salmonella typhimurium [14]): 0.49
fold change (FC) (Salmonella typhimurium [15]): 1.88
fold change (FC) (Salmonella typhimurium [16]): 1.94
fold change (FC) (Salmonella typhimurium [17]): 0.79
fold change (FC) (Salmonella typhimurium [18]): 0.59
fold change (FC) (Salmonella typhimurium [19]): 1.78
fold change (FC) (Salmonella typhimurium [20]): 1.63

C#CCn1c(-c2ccc(C(=O)N/N=C/c3cccnc3)cc2)nc2ccccc21
IC50 [1]: 75 nM
Ratio IC50 (Homo sapiens): 128
fold change (FC) (Salmonella typhimurium [2]): 0.35
fold change (FC) (Salmonella typhimurium [3]): 0.35
fold change (FC) (Salmonella typhimurium [4]): 0.35
fold change (FC) (Salmonella typhimurium [5]): 0.52
fold change (FC) (Salmonella typhimurium [6]): 0.52
fold change (FC) (Salmonella typhimurium [7]): 0
fold change (FC) (Salmonella typhimurium [8]): 1.03
fold change (FC) (Salmonella typhimurium [9]): 0.51
fold change (FC) (Salmonella typhimurium [10]): 0.68
fold change (FC) (Salmonella typhimurium [11]): 0.4
fold change (FC) (Salmonella typhimurium [12]): 0.46
fold change (FC) (Salmonella typhimurium [13]): 0.53
fold change (FC) (Salmonella typhimurium [14]): 0.27
fold change (FC) (Salmonella typhimurium [15]): 0.27
fold change (FC) (Salmonella typhimurium [16]): 0.07
fold change (FC) (Salmonella typhimurium [17]): 0.99
fold change (FC) (Salmonella typhimurium [18]): 0.64
fold change (FC) (Salmonella typhimurium [19]): 0.74
fold change (FC) (Salmonella typhimurium [20]): 0.89
